mABHD4 FP: ABHD4 (mouse) inhibition, primary FP screen; inhibition, % at 8.92 µM; purified mABHD4, FP-Rh probe fluorescence polarization; Q8VD66; 370,000 compounds, 0.54% hits;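 active means inhibition exceeding the mean over every tested compound plus 3 SD, cut at about 30% in these data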;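 further: 0% = plate median of compound wells and 100% = S159A mutant with DMSO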
Target sequence (Q8VD66 whole entry, looked up): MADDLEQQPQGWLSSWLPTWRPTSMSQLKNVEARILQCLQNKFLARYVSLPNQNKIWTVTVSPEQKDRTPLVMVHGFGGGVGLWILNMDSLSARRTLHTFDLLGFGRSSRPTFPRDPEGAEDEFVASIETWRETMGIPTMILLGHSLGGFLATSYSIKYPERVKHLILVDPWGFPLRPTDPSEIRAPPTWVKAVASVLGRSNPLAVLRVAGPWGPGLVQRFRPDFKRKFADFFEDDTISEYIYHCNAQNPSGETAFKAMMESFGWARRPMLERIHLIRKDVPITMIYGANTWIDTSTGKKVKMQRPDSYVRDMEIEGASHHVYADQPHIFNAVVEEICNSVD
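System: mouse ABHD4 enzyme, wild type / Medium: HEPES pH 7.0, NaCl, Pluronic buffer / Reagent: FP-Rh activity-based fluorescent probe / Control set: S159A mutant high control, sample median low control / Detection: fluorescence polarization with parallel and perpendicular emission, 525/598 nm / Schedule: 45 min + 60 min at 25 °C / Compound dosing: 8.92 µM, single dose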
SIAE inh: human SIAE inhibition, primary screen | Q9HAT2 | AID 1053197 | 370,000 compounds, 0.69% hits | SIAE FP-Rh probe binding, fluorescence polarization | inhibition, % at 9.66 µM;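 active means inhibition above a cutoff: mean of compounds within the control limits plus 3 SD of those, cut at about 17% in these data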;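 further: 0% = plate median of compound wells and 100% = probe without SIAE protein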
TCR CD3 inh: inhibitors of human TCR-CD3 interaction | TAMRA-labeled TCR probe fluorescence, biochemical | inhibition, % at 9.4 µM | 360,000 compounds, 0.37% hits | AID 651800; in the data active means inhibition above about 19%;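 further: recombinant mutant TCR 2C K166C tagged with TAMRA read by polarization; 0% = receptor in buffer alone and 100% = receptor with positive control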
HTRA1 inhibitor: HTRA1 (human) protease inhibition | recombinant HTRA1, FP-rhodamine activity-based probe, fluorescence polarization | inhibition, % at 5.96 µM | 340,000 compounds, 0.5% hits; in the data active means inhibition above about 36%;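 further: 0% = enzyme with DMSO and 100% = wells lacking enzyme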
pPAFAH inh: inhibitors of human plasma PAF acetylhydrolase (pPAFAH); Q13093; inhibition, % at 3.39 µM; 330,000 compounds, 1.5% hits; recombinant pPAFAH, FP-rhodamine probe fluorescence polarization;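 active means inhibition above the mean inhibition across the screen plus 3 SD, cut at about 25% in these data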;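 further: inhibitors block binding of the rhodamine activity-based probe so polarization drops; 0% = enzyme with DMSO and 100% = wells lacking pPAFAH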
HTRA1 conf: confirmation of human HTRA1 inhibitors. shares compounds with HTRA1 inhibitor. recombinant HTRA1, FP-rhodamine activity-based probe, fluorescence polarization. inhibition, % at 5.96 µM. 1,600 compounds, 66% hits. AID 540248;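 active means mean inhibition over three repeats above a set limit taken from the earlier primary screen, cut at about 37% in these data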;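 further: 0% = HTRA1 with DMSO and 100% = wells lacking HTRA1; inhibitors block probe binding so polarization drops and inhibition rises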
* = called active by the depositor. Most compounds without a hit are left out; they make up all but 2.3% or so of the library.

For CCOc1ccc(N=Cc2ccc(N(C)C)cc2)c(O)c1 the results were HTRA1 inhibitor 56.7* and HTRA1 conf 57.0*.
CN1CCN(c2ncnc3c2ncn3[C@H]2CN(Cc3cccnc3)C[C@@H](CO)O2)CC1 was read as mABHD4 FP -0.2, SIAE inh -1.6 and TCR CD3 inh -1.3.
`CCCC1CCC2(CC1)CCC2OC(=O)Nc1ccccc1C` (stereo not drawn) gave mABHD4 FP -15.2 and SIAE inh 1.1.
For O=C(CCc1c[nH]c2ccccc12)N1CCN(c2ccc(F)cc2)CC1 the results were mABHD4 FP 5.1, SIAE inh 3.1, TCR CD3 inh 0.8, HTRA1 inhibitor 5.0 and pPAFAH inh 1.8.
Screening COC(=O)[C@]12C[C@H](CC(=O)NCC34CC5CC(CC(C5)C3)C4)C(=O)N(Cc3ccco3)C1=C[C@H](COCc1ccccc1)O[C@@H]2C returned mABHD4 FP 7.5 and SIAE inh 0.6.
O=C(NC(C(=O)N/N=C/c1c2ccccc2cc2ccccc12)c1n[nH]c(=O)c2ccccc12)c1ccccc1 (stereo not drawn) was read as mABHD4 FP -16.1, SIAE inh -31.8, TCR CD3 inh 6.3, HTRA1 inhibitor 40.5*, pPAFAH inh -0.1 and HTRA1 conf -72.5.
For COC(=O)C1=CN(c2cccc(OCc3ccccc3)c2)C(N)=C(C#N)C1c1cccc(OC)c1OC (stereo not drawn) the results were mABHD4 FP 5.3, SIAE inh 4.2 and TCR CD3 inh 3.5.
Screening Cc1cc(Cl)ccc1OCCCC(=O)NNC(=O)c1ccccc1O returned mABHD4 FP 1.0, SIAE inh -1.2, TCR CD3 inh 18.8, HTRA1 inhibitor 38.8*, pPAFAH inh 28.8* and HTRA1 conf 52.0*.
`CCc1ccc(OC2=NS(=O)(=O)c3ccccc32)cc1` gave mABHD4 FP 2.4, SIAE inh 13.8, TCR CD3 inh 0.9 and HTRA1 inhibitor 0.4.
`Cc1cc(NC(=O)c2ccc(NS(=O)(=O)c3ccc(C)c(C)c3)cc2)no1` gave mABHD4 FP -4.2 and SIAE inh -7.9.
`Cc1cc(C)c2nc(NNC(=O)c3ccc(S(=O)(=O)N4CCCC(C)C4)cc3)sc2c1` (stereo not drawn) gave mABHD4 FP -1.1, SIAE inh 3.2, TCR CD3 inh -2.7, HTRA1 inhibitor 50.9*, pPAFAH inh 28.9* and HTRA1 conf 53.8*.
Cc1cc(C)c2nc(NNC(=O)c3ccc(S(=O)(=O)N4CC(C)CC(C)C4)cc3)sc2c1 (stereo not drawn) was read as mABHD4 FP 0.5, SIAE inh -0.1, TCR CD3 inh -8.3, HTRA1 inhibitor 53.6*, pPAFAH inh 18.7 and HTRA1 conf 60.8*.
`CCOc1cc(/C=C2\C(=O)N(c3nc(-c4ccc(Br)cc4)cs3)N=C2c2ccccc2)ccc1O` gave HTRA1 inhibitor 39.8*, pPAFAH inh 41.3* and HTRA1 conf 46.9*.
CCOc1ccc(C(=O)N/N=C/c2ccc(-c3ccc(S(=O)(=O)Nc4ncccn4)cc3)o2)cc1 was read as mABHD4 FP -7.6, SIAE inh -6.2, TCR CD3 inh 9.2, HTRA1 inhibitor -7.2 and pPAFAH inh 10.6.
`CC(C)N1CCCCC(NC(=O)Cc2ccccc2)C1=O` (stereo not drawn) gave mABHD4 FP -4.7 and SIAE inh -4.3.
Screening Cc1c2c(=O)n(-c3nc4ccccc4s3)nc-2cc(O)n1Cc1ccccc1 returned HTRA1 inhibitor 47.1* and HTRA1 conf 56.8*.
Screening CC(=NNc1nc2ccccc2o1)c1cc2ccccc2cn1 returned mABHD4 FP 15.6, SIAE inh 5.3, TCR CD3 inh -1.2, HTRA1 inhibitor 56.1* and HTRA1 conf 69.8*.
For N#CC(c1nc2ccccc2nc1N1CCCC1)S(=O)(=O)c1ccccc1 (stereo not drawn) the results were mABHD4 FP 6.4, SIAE inh 6.4, TCR CD3 inh 5.8, HTRA1 inhibitor 39.3*, pPAFAH inh 23.2 and HTRA1 conf 5.3.
C/C(=C\C(=O)c1ccc(Br)cc1)NNC(=O)c1ccccc1 was read as mABHD4 FP -5.6, SIAE inh 9.9, TCR CD3 inh 18.9, HTRA1 inhibitor 26.0 and pPAFAH inh 0.3.

From PubChem BioAssay
